# Source: ChEMBL document CHEMBL1926565, “Synthesis, antiproliferative activities and telomerase inhibition evaluation of novel asymmetrical 1,2-disubstituted amidoanthraquinone derivatives” (Eur J Med Chem, 2012)
# Active and inactive are the calls of the source. No cut-off for these calls is given here.
# Assays:
# EKVX = test: Cytotoxicity against human EKVX cells assessed as cellular growth at 10 uM; assay type: functional
# Summary of the method: (§1)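 Single-dose screen run by the NCI across its 60-human-tumour-cell-line panel; growth recorded for each cell line.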
# OVCAR-8 = test: Cytotoxicity against human OVCAR8 cells assessed as cellular growth at 10 uM; assay type: functional; summary of the method: as §1
# HL-60(TB) = test: Cytotoxicity against human HL-60(TB) cells assessed as cellular growth at 10 uM; assay type: functional; summary of the method: as §1
# MCF7 = test: Cytotoxicity against human MCF7 cells assessed as cellular growth at 10 uM; assay type: functional; summary of the method: as §1
# U-251 = test: Cytotoxicity against human U251 cells assessed as cellular growth at 10 uM; assay type: functional
# TK-10 = test: Cytotoxicity against human TK10 cells assessed as cellular growth at 10 uM; assay type: functional
# HOP-62 = test: Cytotoxicity against human HOP62 cells assessed as cellular growth at 10 uM; assay type: functional; summary of the method: as §1
# [1] = Growth of human H1299 cells at 10 uM after 48 hrs by MTT assay; conditions: NCI-H1299, 48 h
# UO-31 = test: Cytotoxicity against human UO31 cells assessed as cellular growth at 10 uM; assay type: functional
# NCI-H23 = test: Cytotoxicity against human NCI-H23 cells assessed as cellular growth at 10 uM; assay type: functional; summary of the method: as §1
# SF-295 = test: Cytotoxicity against human SF295 cells assessed as cellular growth at 10 uM; assay type: functional; summary of the method: as §1
# NCI/ADR-RES = test: Cytotoxicity against human NCI/ADR-RES cells assessed as cellular growth at 10 uM; assay type: functional; summary of the method: as §1
# SK-MEL-2 = test: Cytotoxicity against human SK-MEL-2 cells assessed as cellular growth at 10 uM; assay type: functional; summary of the method: as §1
# UACC-257 = test: Cytotoxicity against human UACC257 cells assessed as cellular growth at 10 uM; assay type: functional
# [2] = Growth of human H1299 cells at 1 uM after 48 hrs by MTT assay; conditions: NCI-H1299, 48 h
# Malme-3M = test: Cytotoxicity against human MALME-3M cells assessed as cellular growth at 10 uM; assay type: functional; summary of the method: as §1
# [3] = molecular target: Telomerase reverse transcriptase (Homo sapiens) (UniProt O14746); test: Inhibition of telomerase activity in human H1299 cell free extract at 10 uM by modified TRAP assay
# Telomerase reverse transcriptase (Homo sapiens), sequence (O14746 whole entry): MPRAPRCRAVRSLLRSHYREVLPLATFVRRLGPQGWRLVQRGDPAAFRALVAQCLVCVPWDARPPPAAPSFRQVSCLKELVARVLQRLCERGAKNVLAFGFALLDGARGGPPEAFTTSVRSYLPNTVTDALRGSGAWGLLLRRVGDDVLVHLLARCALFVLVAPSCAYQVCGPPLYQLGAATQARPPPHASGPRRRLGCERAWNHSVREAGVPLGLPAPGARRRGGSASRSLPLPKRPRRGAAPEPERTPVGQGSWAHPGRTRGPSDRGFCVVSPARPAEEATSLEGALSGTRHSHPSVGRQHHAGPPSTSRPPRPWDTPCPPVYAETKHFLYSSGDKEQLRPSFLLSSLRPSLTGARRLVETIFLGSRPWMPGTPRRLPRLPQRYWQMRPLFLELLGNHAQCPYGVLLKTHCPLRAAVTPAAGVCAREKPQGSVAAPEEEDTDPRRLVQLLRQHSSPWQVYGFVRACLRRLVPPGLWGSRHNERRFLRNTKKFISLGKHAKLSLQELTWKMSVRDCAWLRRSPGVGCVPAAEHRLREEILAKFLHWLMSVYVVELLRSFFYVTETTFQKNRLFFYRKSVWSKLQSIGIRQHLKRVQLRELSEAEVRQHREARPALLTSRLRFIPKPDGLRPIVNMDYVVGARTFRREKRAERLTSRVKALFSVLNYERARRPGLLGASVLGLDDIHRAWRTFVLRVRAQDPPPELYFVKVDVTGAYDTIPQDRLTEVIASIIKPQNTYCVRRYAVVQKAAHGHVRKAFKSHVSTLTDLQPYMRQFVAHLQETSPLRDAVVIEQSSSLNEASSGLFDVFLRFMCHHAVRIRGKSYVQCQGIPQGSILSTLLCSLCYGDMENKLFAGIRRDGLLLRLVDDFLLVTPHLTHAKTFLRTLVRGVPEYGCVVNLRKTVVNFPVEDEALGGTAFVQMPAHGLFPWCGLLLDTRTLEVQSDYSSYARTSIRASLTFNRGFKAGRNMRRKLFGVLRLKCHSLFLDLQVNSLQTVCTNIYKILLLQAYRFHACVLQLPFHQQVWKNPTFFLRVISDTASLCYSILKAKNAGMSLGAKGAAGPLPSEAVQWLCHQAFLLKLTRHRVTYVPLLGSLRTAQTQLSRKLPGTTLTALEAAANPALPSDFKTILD
# Summary of the method: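 TRAP assay using total cell lysate from H1299 lung cancer cells as the telomerase source, with protein measured against BSA standards. Compounds tested at 10 µM. Controls were lysate without inhibitor (positive) and RNase A-treated extract without inhibitor (negative).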
# PC-3 [4] = test: Cytotoxicity against human PC3 cells after 48 hrs by SRB assay; assay type: functional, cell-based; conditions: PC-3, 48 h
# Summary of the method: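 PC-3 cells grown in RPMI1640 with 10% FBS at 37 °C, 5% CO₂. Seeded in medium with 5% FBS; after 24 h, one plate fixed with 10% TCA as T₀. Compound or 0.1% DMSO vehicle added for 48 h, then TCA fixation and 0.4% SRB in 1% acetic acid. Dye solubilized in 10 mM Trizma base, absorbance read at 515 nm. IC50 is the concentration giving 50% reduction of the protein gain in controls.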
# CCRF-CEM = test: Cytotoxicity against human CCRF-CEM cells assessed as cellular growth at 10 uM; assay type: functional; summary of the method: as §1
# SW-620 = test: Cytotoxicity against human SW620 cells assessed as cellular growth at 10 uM; assay type: functional
# 786-0 = test: Cytotoxicity against human 786-0 cells assessed as cellular growth at 10 uM; assay type: functional; summary of the method: as §1
# PC-3 [5] = test: Cytotoxicity against human PC3 cells assessed as cellular growth at 10 uM; assay type: functional; summary of the method: as §1
# [6] = molecular target: Telomerase reverse transcriptase (Homo sapiens) (UniProt O14746); test: Residual activity of human TERT in H1299 cells at 10 uM after 24 hrs by SEAP reporter gene assay
# HT-29 = test: Cytotoxicity against human HT-29 cells assessed as cellular growth at 10 uM; assay type: functional; summary of the method: as §1
# SN12C = test: Cytotoxicity against human SN12C cells assessed as cellular growth at 10 uM; assay type: functional
# K562 = test: Cytotoxicity against human K562 cells assessed as cellular growth at 10 uM; assay type: functional; summary of the method: as §1
# NCI-H226 = test: Cytotoxicity against human NCI-H226 cells assessed as cellular growth at 10 uM; assay type: functional; summary of the method: as §1
# [7] = Growth of human H1299 cells at 100 uM 48 hrs by MTT assay; conditions: NCI-H1299, 48 h
# MDA-MB-231 = test: Cytotoxicity against human MDA-MB-231 cells assessed as cellular growth at 10 uM; assay type: functional; summary of the method: as §1
# COLO 205 = test: Cytotoxicity against human COLO205 cells assessed as cellular growth at 10 uM; assay type: functional; summary of the method: as §1
# SF-539 = test: Cytotoxicity against human SF539 cells assessed as cellular growth at 10 uM; assay type: functional; summary of the method: as §1
# OVCAR-4 = test: Cytotoxicity against human OVCAR4 cells assessed as cellular growth at 10 uM; assay type: functional; summary of the method: as §1
# IGROV-1 = test: Cytotoxicity against human IGROV1 cells assessed as cellular growth at 10 uM; assay type: functional; summary of the method: as §1
# UACC-62 = test: Cytotoxicity against human UACC62 cells assessed as cellular growth at 10 uM; assay type: functional
# A549 = test: Cytotoxicity against human A549 cells assessed as cellular growth at 10 uM; assay type: functional; summary of the method: as §1
# SF-268 = test: Cytotoxicity against human SF268 cells assessed as cellular growth at 10 uM; assay type: functional; summary of the method: as §1
# MDA-MB-468 = test: Cytotoxicity against human MDA-MB-468 cells assessed as cellular growth at 10 uM; assay type: functional; summary of the method: as §1
# DU-145 = test: Cytotoxicity against human DU145 cells assessed as cellular growth at 10 uM; assay type: functional; summary of the method: as §1
# MOLT-4 = test: Cytotoxicity against human MOLT4 cells assessed as cellular growth at 10 uM; assay type: functional; summary of the method: as §1
# M14 = test: Cytotoxicity against human M14 cells assessed as cellular growth at 10 uM; assay type: functional; summary of the method: as §1
# BT-549 = test: Cytotoxicity against human BT549 cells assessed as cellular growth at 10 uM; assay type: functional; summary of the method: as §1
# CAKI-1 = test: Cytotoxicity against human Caki1 cells assessed as cellular growth at 10 uM; assay type: functional; summary of the method: as §1
# RXF 393 = test: Cytotoxicity against human RXF393 cells assessed as cellular growth at 10 uM; assay type: functional; summary of the method: as §1
# A498 = test: Cytotoxicity against human A498 cells assessed as cellular growth at 10 uM; assay type: functional; summary of the method: as §1
# [8] = molecular target: Telomerase reverse transcriptase (Homo sapiens) (UniProt O14746); test: Residual activity of human TERT in H1299 cells at 1 uM after 24 hrs by SEAP reporter gene assay
# NCI-H522 = test: Cytotoxicity against human NCI-H522 cells assessed as cellular growth at 10 uM; assay type: functional; summary of the method: as §1
# [9] = molecular target: Telomerase reverse transcriptase (Homo sapiens) (UniProt O14746); test: Residual activity of human TERT in H1299 cells at 100 uM after 24 hrs by SEAP reporter gene assay
# SNB-75 = test: Cytotoxicity against human SNB75 cells assessed as cellular growth at 10 uM; assay type: functional
structure (smiles),measurement,setting,value
Cc1ccc(C(=O)Nc2c(NC(=O)CN3CCCC3)ccc3c2C(=O)c2ccccc2C3=O)cc1,Activity,EKVX,65.93%
same,Activity,OVCAR-8,65.02%
same,Activity,HL-60(TB),96.11%
same,Activity,MCF7,70.79%
same,Activity,U-251,82.17%
same,Activity,TK-10,86.85%
same,Activity,HOP-62,113.43%
same,"growth, % of control at 10 µM",[1],69%
same,Activity,UO-31,69.24%
same,Activity,NCI-H23,73.29%
same,Activity,SF-295,68.97%
same,Activity,NCI/ADR-RES,50.86%
same,Activity,SK-MEL-2,102.17%
same,Activity,UACC-257,92.83%
same,"growth, % of control at 1 µM",[2],88%
same,Activity,Malme-3M,82.24%
same,inhibition,[3],inactive
same,IC50,PC-3 [4],17.6 µM
same,Activity,CCRF-CEM,39.61%
same,Activity,SW-620,82.29%
same,Activity,786-0,65.15%
same,Activity,PC-3 [5],75%
same,residual activity,[6],59%
same,Activity,HT-29,31.34%
same,Activity,SN12C,74.82%
same,Activity,K562,40.86%
same,Activity,NCI-H226,90.22%
same,"growth, % of control at 100 µM",[7],5%
same,Activity,MDA-MB-231,73.34%
same,Activity,COLO 205,65.6%
same,Activity,SF-539,81.29%
same,Activity,OVCAR-4,47.06%
same,Activity,IGROV-1,106.07%
same,Activity,UACC-62,76.82%
same,Activity,A549,84.88%
same,Activity,SF-268,86.17%
same,Activity,MDA-MB-468,69.27%
same,Activity,DU-145,91.52%
same,Activity,MOLT-4,48.2%
same,Activity,M14,88.01%
same,Activity,BT-549,81.58%
same,Activity,CAKI-1,55.64%
same,Activity,RXF 393,63.8%
same,Activity,A498,68.12%
same,residual activity,[8],81%
same,Activity,NCI-H522,103.02%
same,residual activity,[9],3%
same,Activity,SNB-75,66.03%
Cc1ccc(C(=O)Nc2ccc3c(c2NC(=O)c2ccc(C)cc2)C(=O)c2ccccc2C3=O)cc1,Activity,OVCAR-8,85.43%
same,Activity,HL-60(TB),73.11%
same,Activity,MCF7,71.71%
same,Activity,U-251,91.73%
same,Activity,TK-10,124.91%
same,Activity,HOP-62,105.23%
same,"growth, % of control at 10 µM",[1],116%
same,Activity,UO-31,66.54%
same,Activity,NCI-H23,90.57%
same,Activity,SF-295,110.81%
same,Activity,SK-MEL-2,100.65%
same,Activity,UACC-257,98.46%
same,"growth, % of control at 1 µM",[2],100%
same,Activity,Malme-3M,127.16%
same,inhibition,[3],inactive
same,IC50,PC-3 [4],3.16 µM
same,Activity,CCRF-CEM,79.02%
same,Activity,SW-620,93.79%
same,Activity,786-0,116.17%
same,Activity,PC-3 [5],82.91%
same,residual activity,[6],97%
same,Activity,HT-29,99.39%
same,Activity,SN12C,98.59%
same,Activity,K562,107.54%
same,Activity,NCI-H226,91.14%
same,"growth, % of control at 100 µM",[7],62%
same,Activity,MDA-MB-231,93.29%
same,Activity,COLO 205,108.57%
same,Activity,SF-539,97.26%
same,Activity,OVCAR-4,104.32%
same,Activity,IGROV-1,78.71%
same,Activity,UACC-62,87.5%
same,Activity,A549,90.46%
same,Activity,SF-268,98.91%
same,Activity,MDA-MB-468,104.17%
same,Activity,DU-145,95.93%
same,Activity,MOLT-4,89.63%
same,Activity,M14,91.57%
same,Activity,BT-549,95.39%
same,Activity,CAKI-1,94.89%
same,Activity,RXF 393,88.25%
same,Activity,A498,124.08%
same,residual activity,[8],108%
same,Activity,NCI-H522,72.05%
same,residual activity,[9],30%
same,Activity,SNB-75,102.26%
Cc1ccc(C(=O)Nc2c(NC(=O)CCl)ccc3c2C(=O)c2ccccc2C3=O)cc1,Activity,EKVX,88.22%
same,Activity,OVCAR-8,8.72%
same,Activity,HL-60(TB),-46.88%
same,Activity,MCF7,-79.28%
same,Activity,U-251,-44.02%
same,Activity,TK-10,130.52%
same,Activity,HOP-62,-28.62%
same,"growth, % of control at 10 µM",[1],2%
same,Activity,UO-31,42.91%
same,Activity,NCI-H23,-85.89%
same,Activity,SF-295,79.7%
same,Activity,NCI/ADR-RES,72.17%
same,Activity,SK-MEL-2,52%
same,"growth, % of control at 1 µM",[2],103%
same,Activity,Malme-3M,-22.41%
same,inhibition,[3],inactive
same,IC50,PC-3 [4],3.87 µM
same,Activity,SW-620,-43.27%
same,Activity,786-0,11.3%
same,Activity,PC-3 [5],6.81%
same,residual activity,[6],0%
same,Activity,HT-29,3.37%
same,Activity,SN12C,-81.02%
same,Activity,NCI-H226,-25.3%
same,"growth, % of control at 100 µM",[7],0%
same,Activity,MDA-MB-231,24.67%
same,Activity,COLO 205,-53.43%
same,Activity,SF-539,-31.42%
same,Activity,OVCAR-4,34.52%
same,Activity,IGROV-1,51.41%
same,Activity,UACC-62,-67.8%
same,Activity,A549,-81.71%
same,Activity,SF-268,14.63%
same,Activity,MDA-MB-468,-83.42%
same,Activity,DU-145,-97.56%
same,Activity,MOLT-4,-23.17%
same,Activity,M14,-22.68%
same,Activity,BT-549,28.19%
same,Activity,A498,123.78%
same,residual activity,[8],109%
same,Activity,NCI-H522,57.88%
same,residual activity,[9],0%
same,Activity,SNB-75,6.31%
